VIM-2 inh = inhibitors of Pseudomonas aeruginosa VIM-2 metallo-beta-lactamase; purified VIM-2, nitrocefin hydrolysis, epi-absorbance fluorescence; inhibition, % at 5.6 µM; 0.89% of 290,000 active;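 active means inhibition above the mean of all tested compounds plus 3 SD, cutoff set per screening run, cut at about 7.5% in these data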;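 further: red hydrolysis product quenches plate fluorescence so inhibitors raise well fluorescence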
Mdm2 MdmX PPI = human Mdm2/MdmX binding inhibition. SaOS-2 split-luciferase Mdm2/MdmX complementation, luminescence. inhibition, % at 8 µM. 3% of 330,000 active. AID 485346;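 active means inhibition of at least 50% at 8 µM in the primary screen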
Target sequence (O15151 whole entry, looked up): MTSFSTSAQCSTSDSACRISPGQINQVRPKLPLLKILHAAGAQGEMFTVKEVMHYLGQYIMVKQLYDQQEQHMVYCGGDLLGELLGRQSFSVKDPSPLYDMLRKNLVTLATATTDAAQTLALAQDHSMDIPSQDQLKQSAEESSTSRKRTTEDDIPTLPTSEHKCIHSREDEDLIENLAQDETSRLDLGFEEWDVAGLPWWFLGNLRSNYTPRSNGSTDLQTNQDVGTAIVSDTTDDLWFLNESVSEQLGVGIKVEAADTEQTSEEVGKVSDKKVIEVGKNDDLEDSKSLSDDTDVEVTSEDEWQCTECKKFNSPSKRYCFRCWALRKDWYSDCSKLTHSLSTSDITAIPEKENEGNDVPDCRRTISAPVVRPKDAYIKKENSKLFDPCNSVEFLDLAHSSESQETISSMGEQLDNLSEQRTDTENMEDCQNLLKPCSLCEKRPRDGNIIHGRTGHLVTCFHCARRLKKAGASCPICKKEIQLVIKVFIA
Target sequence (Q00987 whole entry, looked up): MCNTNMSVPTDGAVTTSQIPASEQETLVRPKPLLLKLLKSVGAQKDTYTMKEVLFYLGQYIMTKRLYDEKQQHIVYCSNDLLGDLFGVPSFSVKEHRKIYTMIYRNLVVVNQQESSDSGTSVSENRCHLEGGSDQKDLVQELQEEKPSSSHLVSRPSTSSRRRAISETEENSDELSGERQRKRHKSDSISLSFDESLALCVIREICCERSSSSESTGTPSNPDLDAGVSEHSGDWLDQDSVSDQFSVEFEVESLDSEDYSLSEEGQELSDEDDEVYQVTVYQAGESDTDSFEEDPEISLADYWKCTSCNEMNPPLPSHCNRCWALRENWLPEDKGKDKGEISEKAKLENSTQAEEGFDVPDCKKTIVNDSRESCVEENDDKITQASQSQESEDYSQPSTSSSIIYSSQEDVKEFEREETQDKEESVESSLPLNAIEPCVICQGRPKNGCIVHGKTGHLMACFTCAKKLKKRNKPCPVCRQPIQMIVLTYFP
aSyn UTR inh = MLPCN primary screen, SNCA 5' untranslated region; alpha-synuclein 5'UTR reporter, inhibitor activity; 0.82% of 300,000 active; AID 1813; inhibition, % (tested at 7.5 µM); in the data active means inhibition above about 60%;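 further: H4 neuroglioblastoma cells stably carrying SNCA 5'UTR luciferase fusion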
IMP-1 inh = inhibitors of Pseudomonas aeruginosa IMP-1 metallo-beta-lactamase. purified IMP-1, nitrocefin hydrolysis, epi-absorbance fluorescence. inhibition, % at 5.6 µM. 0.45% of 290,000 active;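 active means inhibition above the mean plus 3 SD of all compounds in the same screening run, cut at about 4.5% in these data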
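System: purified recombinant IMP-1 beta-lactamase. Medium: Zinc- and detergent-supplemented HEPES buffer, pH 7.1. Compound: one 5.6 µM dose […]. Schedule: 15 min preincubation plus 25 min reaction at 25 °C. Technique: Epi-absorbance fluorescence, 480 nm excitation, 530 nm emission.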
697 NFkB inh = inhibitors of the PMA/ionomycin-induced NF-kB reporter in 697 B cells | inhibition, % at 4 µM | 0.33% of 330,000 active | AID 435022 | 697 B-cell NF-kB luciferase reporter, 16 h; in the data active means inhibition above about 35%
Jurkat NFkB inh = lowers PMA/ionomycin-induced NF-kB signal in Jurkat cells; inhibition, % at 4 µM; PMA/ionomycin-induced NF-kB luciferase reporter, luminescence; AID 435003; 0.53% of 330,000 active; in the data active means inhibition above about 50%
Mdm2-MdmX conf = confirmation of human Mdm2/MdmX interaction inhibitors; shares compounds with Mdm2 MdmX PPI; 55% of 10,000 active; inhibition, % at 8 µM; Mdm2-MdmX binding, luminescent assay; in the data active means inhibition above about 40%
FLuc counter = counter-screen for Mdm2/MdmX inhibitors: full-length luciferase; shares compounds with Mdm2 MdmX PPI; SaOS-2 full-length luciferase counterscreen, luminescence; inhibition, % at 8 µM; 77% of 6,200 active; AID 504607;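 active means mean inhibition at 8 µM reaching about 37%, which flags the compound as non-specific, limit read from the data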;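 further: p53-null SaOS-2 cells with luciferase driven by a doxycycline-inducible promoter; compound on cells about two nights before reading with doxycycline added after day one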
Numbers stand for hits; i = inactive; nt = no result shown. In the library only some 4.7% were active in any assay of this set; here they are far more common.

SMILES	VIM-2 inh	Mdm2 MdmX PPI	aSyn UTR inh	IMP-1 inh	697 NFkB inh	Jurkat NFkB inh	Mdm2-MdmX conf	others
CN(CC(=O)Nc1c(Cl)cccc1Cl)C(=O)c1cccc(-n2cccc2)c1	nt	i	i	nt	i	i	nt
CCOc1ccc(NC(=S)N(CCCN2CCCC2)Cc2cccn2Cc2ccc(Cl)cc2)cc1	i	65	i	i	i	i	i
CN1C(=O)Cc2cc(S(=O)(=O)Nc3ccc(Cl)cc3)ccc21	i	i	i	i	i	i	nt
CCn1c(C(=O)N2CCc3ccccc3C2)cc2oc3ccccc3c21	i	i	i	i	i	i	nt
CC(C)CN(C(=O)CC1CCCC1)c1c(N)n(Cc2ccccc2)c(=O)[nH]c1=O	nt	i	i	nt	i	i	nt
O=S1(=O)[C@H]2C[C@@H]3C=C[C@@]2(CN1Cc1ccc(F)cc1)O3	i	i	i	i	i	i	nt
COc1ccc(N2CCN(S(=O)(=O)c3ccc(OC)c(C(=O)N4CCCC4)c3)CC2)cc1	i	i	i	i	i	i	nt
Cc1ccc(NC(=O)c2ccc(OCC3CCCO3)cc2)nc1 (configuration not stated)	nt	i	i	nt	i	i	nt
O=c1c2c(nc3nc(NCc4ccccc4Cl)[nH]n13)CCC2	i	67	i	i	i	i	i
O=C(N/N=C/c1cc(Br)ccc1O)c1ccncc1	i	i	i	i	i	i	nt
COc1ccc2sc(N(CCCN(C)C)C(=O)c3ccc(S(=O)(=O)N(C)Cc4ccccc4)cc3)nc2c1	nt	i	i	nt	i	i	nt
CCNC(=O)N(CC)C[C@H]1N[C@@](Cc2ccccc2)(C(=O)OC)[C@H]2C(=O)N(C)C(=O)[C@@H]12	nt	i	nt	nt	i	i	nt
O=C(NNC1=C(C(=O)C(F)(F)F)CCC1)c1ccc(Cl)cc1	i	52	i	i	i	i	55	FLuc counter=76
O=C(Cn1c(NCCO)nc2ccccc21)Nc1ccc2c(c1)OCCCO2	nt	i	nt	nt	i	i	nt
CCOC(=O)c1c(C)oc2c1C(=O)c1ccccc1C2=O	i	54	i	i	i	i	i
CC(OC(=O)/C=C/c1cccs1)C(=O)Nc1ccc(S(N)(=O)=O)cc1 (configuration not stated)	i	i	i	i	i	i	nt
COc1ccc(-c2cc(C(F)(F)F)nc(-n3cc(Br)cn3)n2)cc1	i	i	i	i	i	i	nt
Cc1ccc2nc(CCl)[n+]([O-])c(-c3ccccc3)c2c1	i	i	i	i	i	i	nt
O=C(NC(=S)Nc1ccccc1O)c1ccc(-c2ccc(Cl)cc2)o1	i	i	i	i	i	i	nt
O=C(c1c[nH]c2ccccc12)C(Cl)c1ccccc1 (configuration not stated)	i	79	i	i	i	i	69	FLuc counter=52
O=C(c1ccc(Cl)c(Cl)c1)N1CCC(=O)N(C(COCc2cccc(Cl)c2)Cc2ccccc2)CC1 (configuration not stated)	i	54	i	i	i	i	i
O=C(CCN1C(=O)/C(=C/c2ccccc2F)SC1=S)N[C@@H](CO)Cc1ccccc1	i	80.0	i	i	i	i	i	FLuc counter=54.0
CCOC(=O)c1c(C)[nH]c(C)c1C(=O)COC(=O)[C@@H](NC(=O)c1ccco1)C(C)C	nt	i	nt	nt	i	i	nt
COc1cc(CNCCN2CCOCC2)ccc1OCc1ccc(Cl)cc1Cl	i	53.5	i	i	i	i	i
O=C(c1ccc(Cl)c(S(=O)(=O)N2CCc3ccccc32)c1)N1CCN(c2ccccc2O)CC1	nt	54	nt	nt	i	i	i
SMILES	VIM-2 inh	Mdm2 MdmX PPI	aSyn UTR inh	IMP-1 inh	697 NFkB inh	Jurkat NFkB inh	Mdm2-MdmX conf	others
Cc1c(CCC(=O)O)c(=O)oc2cc3occ(-c4ccc(Cl)cc4)c3cc12	i	i	i	i	i	i	nt
CC(=O)Oc1cc2c(cc1Cl)C1(CC(c3ccccc3Cl)O2)CC(C)(C)NC(=S)N1 (configuration not stated)	i	56	i	i	i	i	i
O=C(Oc1c(-c2ccccc2Cl)oc2ccccc2c1=O)c1ccc(Cl)cc1	i	67	i	i	i	i	53	FLuc counter=48
CCOC(=O)/C=C/C(=O)Nc1ccc(Oc2ccccc2)cc1	i	56	i	i	i	i	55	FLuc counter=i
Nc1nc(Cl)nc2c1ncn2[C@@H]1O[C@H](CO)[C@@H](O)[C@H]1O	i	i	i	i	i	i	nt
COc1ccc(Cl)cc1NC(=O)CC(=O)Nc1cc(Cl)ccc1OC	i	66	i	i	i	i	i
Cc1ccc2sc(N(CCCN(C)C)C(=O)c3ccc(S(=O)(=O)N(C)Cc4ccccc4)cc3)nc2c1C	nt	100	i	nt	i	i	49	FLuc counter=46
CC(C)Cn1c(CNC(=O)c2ccccc2)nc2ccccc21	i	i	i	i	i	i	nt
C/C(=N\NC(=O)c1nnn(-c2nonc2N)c1-c1ccccc1)c1ccccc1O	i	81.6	i	i	i	i	83.8	FLuc counter=51.2
CCN(Cc1ccccc1)S(=O)(=O)c1ccc(C(=O)N(CCCN(C)C)c2nc3cc(C)cc(C)c3s2)cc1	nt	97.7	i	nt	i	i	54.6	FLuc counter=67.5
O=C(CSc1nc2nc(-c3cccs3)cc(C(F)(F)F)c2c(=O)[nH]1)Nc1ccc(F)c(F)c1	i	74	i	i	i	i	46	FLuc counter=80
CCOC(=O)C1=C(C)OC(N)=C(C#N)C1c1ccsc1 (configuration not stated)	i	i	i	i	i	i	nt
Oc1ccccc1-c1nc(NCc2ccco2)c2ccccc2n1	i	i	i	i	i	i	nt
CC(=O)Oc1ccc(-c2ccc(C(=O)Nc3cccc(S(=O)(=O)N4CCOCC4)c3)cc2)cc1	i	66.2	i	i	i	i	44.0	FLuc counter=88.5
CNC(=O)c1c(O)c2cccc3c2n(c1=O)CC3	i	75	i	i	i	i	54	FLuc counter=i
CCOc1ccc(Nc2oc(-c3cccc(Cl)c3)nc2C#N)cc1	i	51.4	i	i	i	i	i
Cc1ccccc1C(=O)Nc1cccc(NC(=O)Cn2cnc3c(=O)n(C)c(=O)n(C)c32)c1	i	51.4	i	i	i	i	i
O=C(CCS(=O)(=O)c1ccccc1)Nc1nc2ccc(F)cc2s1	nt	67	i	nt	i	i	65	FLuc counter=72

Assay outcomes (PubChem)
